Source: publication PMC9753181 (ACS Omega, 2022)
“Also recorded” adds a separate entry of the source. Read-outs that look alike come from different tables or passages of the source.

Columns and labels:
SARS-CoV-2 [1] = conditions: cited from earlier work; for EC50, inhibit SARS-CoV-2 replications in vitro: entry inhibitors
SARS-CoV-2 [2] = conditions: hamster; cited from earlier work
ACE2 = ACE2 expression in Vero E6 cells; assay type: cell-based; conditions: 48 h, RNA-seq, western blot
influenza [3] = experiment: Predicted anti-influenza EC50 by pEC50 = pIC50 + Log Fic; conditions: A549, read-out: Predicted EC50 (anti-influenza)
influenza [4] = conditions: read-out: Observed EC50, influenza replication; A549 cells; cited from earlier work
[5] = IV injection of RDV, mice
SARS-CoV-2 [6] = conditions: cited from earlier work
[7] = test system: multidrug resistance-associated protein 4 (MRP4); conditions: ref 28 (RDV), FDA Office of Clinical Pharmacology Review (GS-441524); cited from earlier work
[8] = IV injection of RDV, nonhuman primates; cited from earlier work
[9] = IV injection of RDV, rhesus macaques
RdRp of SARS-CoV-2 = conditions: read-out: IC50, inhibition of RdRp of SARS-CoV-2; active form of RDV; cited from earlier work
SARS-CoV-2 [10] = conditions: rhesus macaque, cited from earlier work
SARS-CoV-2 M^pro = SARS-CoV-2 M^pro (Severe acute respiratory syndrome coronavirus 2, UniProt P0DTD1); conditions: cited from earlier work
Calu-3 cells = experiment: Cytotoxicity; assay type: cell-based
In short: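 Calu-3 cells were grown in medium supplemented with 1% non-essential amino acids and 1% sodium pyruvate at 37 °C, 5% CO2. Cells were seeded and cultured for 24 h, then exposed to test compound for 48 h. CCK8 solution was added at 10% and incubated 15 min to read viability.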

CCN(CC)CCCC(C)Nc1ccnc2cc(Cl)ccc12 (centres unmarked) [CQ, Chloroquine]
Drug accumulation with verapamil (P-gp inhibitor) (Vero E6 cells): facilitated accumulation
EC50, inhibit SARS-CoV-2 replications in vitro (SARS-CoV-2 [1]): low micromolar

NC(=O)c1nc(F)c[nH]c1=O [FAV, Favipiravir]
Fic (Vero E6 cells; Vero E6, Fic = fu,cell x Kp): 0.03371
Drug accumulation with verapamil (P-gp inhibitor) (Vero E6 cells; Vero E6 cells): increased FAV accumulation
Infectious titers in the lung (SARS-CoV-2 [2]): reduction of infectious titers in the lung
ACE2 expression (ACE2): reduced angiotensin-converting enzyme 2 (ACE2) expression
Fic (A549 cells): 0.03145
EC50 (influenza [3]): 3.2 µM
EC50 (influenza [4]): 3 µM
EC50 (SARS-CoV-2 [1]; read-out: Observed EC50, SARS-CoV-2 replication, Vero E6): 65 to 400 µM

N#C[C@@]1(c2ccc3c(N)ncnn23)O[C@H](CO)[C@@H](O)[C@H]1O [GS-441524]
Lung concentration of GS-441524 relative to its predicted EC50 [5]: 10 fold
SARS-CoV-2 replication in vivo (SARS-CoV-2 [6]; oral administration of GS-441524, mouse model): inhibit SARS-CoV-2 replication in vivo
Substrate of MRP4 [7]: not a substrate
Bloodstream concentration of GS-441524 relative to RDV [8]: 1000 fold
Lung concentration of GS-441524 relative to its predicted EC50 [9]: 10 fold

N#C[C@@]1(c2ccc3c(N)ncnn23)O[C@H](COP(=O)(O)OP(=O)(O)OP(=O)(O)O)[C@@H](O)[C@H]1O [GS-443902]
IC50 (RdRp of SARS-CoV-2): 0.032 µM

CCN(CCO)CCCC(C)Nc1ccnc2cc(Cl)ccc12 (centres unmarked) [HCQ, hydroxychloroquine]
Infectious titers in lungs (SARS-CoV-2 [10]): failed to reduce infectious titers
Drug accumulation with verapamil (P-gp inhibitor) (Vero E6 cells; Vero E6 cells): facilitated accumulation
Infectious titers in lungs (SARS-CoV-2 [2]): failed to reduce infectious titers
EC50, inhibit SARS-CoV-2 replications in vitro (SARS-CoV-2 [1]): low micromolar
Inhibition of M^pro activities at 200 μM (SARS-CoV-2 M^pro): slightly inhibited

CCC(CC)COC(=O)[C@H](C)N[P@](=O)(OC[C@H]1O[C@@](C#N)(c2ccc3c(N)ncnn23)[C@H](O)[C@@H]1O)Oc1ccccc1 [RDV, Remdesivir]
Antiviral activity in vivo (SARS-CoV-2 [10]; RDV): strong antiviral activities
Drug accumulation with ceefourin (MRP4 inhibitor) (Vero E6 cells; Vero E6 cells): significantly increased RDV accumulation
Drug accumulation with verapamil (P-gp inhibitor) (Vero E6 cells; Vero E6 cells): significantly increased RDV accumulation
Virus titer in the lung / antiviral activity in vivo (SARS-CoV-2 [6]; RDV, mouse): successfully reduce virus titer in the lung; also recorded: strong antiviral activities
Substrate of MRP4 [7]: substrate
Drug accumulation with ceefourin (MRP4 inhibitor) (A549-ACE2 cells): Neither verapamil nor ceefourin changed RDV accumulation
Drug accumulation with verapamil (P-gp inhibitor) (A549-ACE2 cells): Neither verapamil nor ceefourin changed RDV accumulation

COc1ccc(CCN(C)CCCC(C#N)(c2ccc(OC)c(OC)c2)C(C)C)cc1OC (centres unmarked) [verapamil]
Cytotoxicity (Calu-3 cells): strong cytotoxicity
